This note sets out measurements from ChEMBL document CHEMBL1944602, “Synthesis and biological characterisation of sirtuin inhibitors based on the tenovins” (Bioorg Med Chem, 2012).

For assay [1], the target named is T1, NAD-dependent protein deacetylase sirtuin-1 (Homo sapiens) (UniProt Q96EB6).
T1 sequence (whole entry): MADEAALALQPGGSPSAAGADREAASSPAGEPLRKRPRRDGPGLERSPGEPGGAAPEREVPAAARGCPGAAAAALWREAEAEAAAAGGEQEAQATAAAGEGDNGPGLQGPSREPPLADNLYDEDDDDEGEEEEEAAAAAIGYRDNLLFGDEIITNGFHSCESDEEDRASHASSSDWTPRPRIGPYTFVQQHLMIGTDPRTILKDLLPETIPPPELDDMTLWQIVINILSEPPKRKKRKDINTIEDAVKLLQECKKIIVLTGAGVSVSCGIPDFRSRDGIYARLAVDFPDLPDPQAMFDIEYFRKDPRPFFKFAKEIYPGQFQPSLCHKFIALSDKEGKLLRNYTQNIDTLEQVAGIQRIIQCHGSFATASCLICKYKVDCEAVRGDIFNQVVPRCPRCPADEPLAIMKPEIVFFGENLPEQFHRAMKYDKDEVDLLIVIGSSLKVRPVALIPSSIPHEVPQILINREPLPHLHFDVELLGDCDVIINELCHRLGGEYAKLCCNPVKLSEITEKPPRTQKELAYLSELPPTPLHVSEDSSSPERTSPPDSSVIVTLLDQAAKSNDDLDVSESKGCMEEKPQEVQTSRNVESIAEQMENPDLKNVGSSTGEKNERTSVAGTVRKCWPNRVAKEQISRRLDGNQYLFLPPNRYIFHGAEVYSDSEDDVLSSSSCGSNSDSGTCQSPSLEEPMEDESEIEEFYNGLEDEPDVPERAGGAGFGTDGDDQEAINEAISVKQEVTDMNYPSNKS
Description: Inhibition of SirT1 in human ARN8 cells assessed as p53 activation at 5 uM by beta-galactosidase reporter gene assay. It counts as cell-based. The method in brief: (§1)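 p53-dependent transcription measured with a beta-galactosidase reporter in ARN8 cells, run in triplicate. Read-out is the ratio of signal in treated cells to DMSO-control cells, given to 2 significant figures; a positive or negative activity call is also recorded.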
A general note: Reporter assays use an easily measured gene product as a stand-in for the process of interest.

Assay [2] addresses T1, NAD-dependent protein deacetylase sirtuin-1 (Homo sapiens). In words: Inhibition of SirT1 in human ARN8 cells assessed as p53 activation at 10 uM by beta-galactosidase reporter gene assay. It counts as cell-based. The method, boiled down:
as §1

For assay [3] the target is unchanged. In words: Inhibition of SirT1 in human ARN8 cells assessed as p53 activation at 5 uM by beta-galactosidase reporter gene assay relative to control. It counts as cell-based. The method, boiled down:
as §1

Assay [4] has the same target. In words: Inhibition of recombinant human SitT1 at 60 uM by Fluor de Lys fluorescence assay. The method in brief:
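Human recombinant SirT1 deacetylation measured with the Fluor de Lys fluorescence kit at a fixed 60 µM inhibitor. Tested on two separate occasions; percent inhibition reported as a mean weighted to the standard error.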

Assay [5] shares this target. In words: Inhibition of SirT1 in human ARN8 cells assessed as p53 activation at 10 uM by beta-galactosidase reporter gene assay relative to control. The assay is classed as cell-based. The method in brief:
as §1

The target is the same in assay [6]. In words: Inhibition of SirT1 in human ARN8 cells assessed as p53 activation at 20 uM by beta-galactosidase reporter gene assay relative to control. The assay is classed as cell-based. The method in brief: as §1
In assay [7] the target is T2, NAD-dependent protein deacetylase sirtuin-2 (Homo sapiens, UniProt Q8IXJ6).
T2 sequence (Q8IXJ6 whole entry): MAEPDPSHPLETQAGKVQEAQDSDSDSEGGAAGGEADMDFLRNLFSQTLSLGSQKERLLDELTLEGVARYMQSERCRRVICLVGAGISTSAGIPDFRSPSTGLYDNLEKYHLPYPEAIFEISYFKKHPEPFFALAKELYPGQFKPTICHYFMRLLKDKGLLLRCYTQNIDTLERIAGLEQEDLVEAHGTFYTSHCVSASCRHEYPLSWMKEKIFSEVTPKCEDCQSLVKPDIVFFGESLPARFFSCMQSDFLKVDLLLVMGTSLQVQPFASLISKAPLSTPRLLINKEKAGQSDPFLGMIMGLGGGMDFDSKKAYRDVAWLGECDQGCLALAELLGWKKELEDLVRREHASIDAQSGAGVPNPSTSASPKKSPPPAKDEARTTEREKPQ
In words: Inhibition of recombinant human SitT2 by Fluor de Lys fluorescence assay.

The target of assay [8] is T1, NAD-dependent protein deacetylase sirtuin-1 (Homo sapiens). In words: Inhibition of SirT1 in human ARN8 cells assessed as p53 activation at 20 uM by beta-galactosidase reporter gene assay. The assay is classed as cell-based. The method in brief: as §1
Assay [9] has as its target T3, NAD-dependent protein deacetylase sirtuin-1 (Homo sapiens, UniProt Q96EB6).
T3 sequence (Q96EB6 whole entry): T1 sequence (whole entry)
In words: Inhibition of recombinant human SitT1 by Fluor de Lys fluorescence assay.

Calls of active or inactive are those of the source. No cut-off for these calls is given here. Some results are limits rather than exact numbers.

Take `CN(C)CCCCC(=O)Nc1ccc(NC(=S)NC(=O)c2cccc(Br)c2)cc1`: the inhibition entry in [1] and in assay [2] was “inactive” in each case. In addition, the fold change (FC) in assay [3] was determined as 1.1; in assay [5], 1.2; in assay [6], 1.2. Moreover, the inhibition in assay [4] worked out at 70.5%.
Take `CCCc1ccc(C(=O)NC(=S)Nc2ccc(NC(=O)CCCCN(C)C)cc2)cc1`: the results for the IC50 in assay [7] and in assay [9] were 7.85 µM and 60.2 µM, respectively. In addition, the inhibition entry in assay [8] and in [2] was “Active” throughout. The inhibition result in assay [1] is “inactive”. Besides, the values for the fold change (FC) in [3], in assay [5] and in assay [6] were 1, 1.5 and 2.4, respectively. In addition, in assay [4], the inhibition is 50.9%.
For the molecule `CN(C)CCCCC(=O)Nc1ccc(NC(=S)NC(=O)c2ccc(Br)cc2)cc1`, the IC50 in [7] was 55 µM; in [9], greater than 90 µM. The inhibition result in [8], in assay [1] and in assay [2] was “inactive” throughout. Moreover, the fold change (FC) in [3] is 1; in assay [5], 1.1; in assay [6], 1.01. In assay [4], the inhibition was determined as 13.5%.
With `Cc1ccc(C(=O)NC(=S)Nc2ccc(NC(=O)CCCCN(C)C)cc2)cc1`, the IC50 in [7] and in assay [9] was greater than 90 µM throughout. For the same molecule, the inhibition entry in assay [8], in assay [1] and in [2] was “inactive” throughout. For the same molecule, the fold change (FC) in [3] is 1.2; in [5], 1.1; in assay [6], 1.1. Also, the inhibition in assay [4] was 47.3%.
Turning to `CN(C)CCCCC(=O)Nc1ccc(NC(=S)NC(=O)c2ccccc2)cc1`, the IC50 in assay [7] and in assay [9] was greater than 90 µM each time. For the same molecule, the inhibition result in assay [8], in assay [1] and in [2] was “inactive” each time. For the same molecule, the fold change (FC) in assay [3] was 1.1; in assay [5] it was 0.97; in assay [6] it was 0.92. Besides, the inhibition in [4] turned out to be 3.5%.
In the case of `CN(C)CCCCC(=O)Nc1ccc(NC(=O)NC(=O)c2ccc(C(C)(C)C)cc2)cc1`, the figures for the IC50 in assay [7] and in [9] were 88.4 µM and 21.7 µM, respectively. Also, the inhibition entry in assay [8], in assay [1] and in assay [2] was “Active” in each case. For the same molecule, the fold change (FC) was found to be 6.9 in [3], 7.3 in assay [5] and 6.5 in assay [6]. Moreover, in [4], the inhibition was 93.6%.
With `Cc1cccc(C(=O)NC(=S)Nc2ccc(NC(=O)CCCCN(C)C)cc2)c1`, the IC50 in assay [7] and in assay [9] was greater than 90 µM in each case. The inhibition result in [8], in assay [1] and in assay [2] was “inactive” in each case. The fold change (FC) in assay [3] is 0.94; in assay [5] it was 0.89; in [6], 0.89. Also, the inhibition in [4] came out at 5.2%.
In the case of `CN(C)CCCCNC(=O)c1ccc(NC(=S)NC(=O)c2ccc(C(C)(C)C)cc2)cc1`, the IC50 was 12.4 µM in assay [7] and 17.9 µM in assay [9]. In addition, the inhibition result in [8] and in assay [2] was “Active” in each case. Also, the inhibition in assay [4] was 72.5%. Also, the fold change (FC) in [5] turned out to be 3.9; in assay [6], 5.5.
For `CN(C)CCCCC(=O)Nc1ccc(NC(=S)NC(=O)c2cccc(Cl)c2)cc1`, the inhibition entry in assay [8], in assay [1] and in assay [2] was “inactive” each time. The values for the fold change (FC) in assay [3], in assay [5] and in [6] were 1.1, 1.1 and 1, respectively. Moreover, the inhibition in assay [4] was 29.2%.
`CN(C)CCCCC(=O)Nc1ccc(NC(=S)NC(=O)c2ccccc2Cl)cc1`: the IC50 in [7] and in [9] was greater than 90 µM in each case. Moreover, the inhibition result in assay [8], in [1] and in assay [2] was “inactive” throughout. Moreover, the fold change (FC) in assay [3] was found to be 1.2; in [5], 1.1; in assay [6], 1.2. For the same molecule, in assay [4], the inhibition was 29.3%.
For `COc1ccc(C(=O)NC(=S)Nc2ccc(NC(=O)CCCCN(C)C)cc2)cc1`, the IC50 in assay [7] was 50.6 µM; in [9] it was greater than 90 µM. Besides, the inhibition result in assay [8], in assay [1] and in assay [2] was “inactive” in each case. For the same molecule, the fold change (FC) is 1 in assay [3], 1.1 in [5] and 1.12 in [6]. The inhibition in assay [4] came out at 48.5%.
On to `CN(C)CCCCC(=O)Nc1ccc(NC(=S)NC(=O)c2ccc(Cl)cc2)cc1`, for which the IC50 in assay [7] and in assay [9] was greater than 90 µM each time. For the same molecule, the inhibition result in assay [8], in [1] and in assay [2] was “inactive” in each case. The fold change (FC) came out at 1.1 in assay [3], 1.2 in assay [5] and 1.01 in assay [6]. Besides, in assay [4], the inhibition was 53.4%.
On to `COc1cccc(C(=O)NC(=S)Nc2ccc(NC(=O)CCCCN(C)C)cc2)c1`, for which the inhibition entry in assay [8], in assay [1] and in [2] was “inactive” each time. In addition, the fold change (FC) is 1.1 in assay [3], 1.1 in assay [5] and 1.2 in [6]. Besides, the inhibition in [4] was determined as 25.3%.
Regarding `CN(C)CCCCC(=O)Nc1ccc(NC(=S)NC(=O)c2ccc(C(C)(C)C)c(Br)c2)cc1`, the inhibition result in assay [8] is “Active”. In addition, the inhibition result in [1] and in assay [2] was “inactive” each time. In addition, the fold change (FC) in [3] was 1.1; in assay [5], 1.1; in assay [6], 1.4. For the same molecule, the inhibition in [4] was determined as 93.5%.
As for `CCCCCc1ccc(C(=O)NC(=S)Nc2ccc(NC(=O)CCCCN(C)C)cc2)cc1`, the IC50 in [7] came out at 5.6 µM; in [9] it was 36.7 µM. Moreover, the inhibition result in [1] and in assay [2] was “inactive” in each case. Moreover, the fold change (FC) in assay [3] was determined as 1.1; in [5] it was 1.1; in assay [6], 1.2. Besides, in assay [4], the inhibition was determined as 73.2%.
For the molecule `Cc1ccccc1C(=O)NC(=S)Nc1ccc(NC(=O)CCCCN(C)C)cc1`, the IC50 in assay [7] is 42.5 µM; in [9], greater than 90 µM. Also, the inhibition result in assay [8], in assay [1] and in [2] was “inactive” in each case. The fold change (FC) is 0.99 in assay [3], 0.98 in [5] and 0.84 in assay [6]. Also, the inhibition in assay [4] was found to be 9.9%.
Take `CN(C)CCCCC(=O)Nc1ccc(NC(=S)NC(=O)c2ccc(Cl)c(Cl)c2)cc1`: the inhibition result in assay [8], in assay [1] and in [2] was “inactive” throughout. The fold change (FC) was 1.04 in assay [3], 1.1 in assay [5] and 0.97 in assay [6]. In addition, the inhibition in assay [4] was 8.1%.

As a reminder, the inhibition is the drop in the measured response relative to a control, in per cent. As usually defined, the IC50 is the concentration that gives 50% inhibition.
